This note sets out measurements from ChEMBL document CHEMBL4000160, “Wasabisides A-E, Lignan Glycosides from the Roots of Wasabia japonica” (J Nat Prod, 2016).

Data set [1] deals with BV-2. The data set is described as follows: Antineuroinflammatory activity in mouse BV2 cells assessed as inhibition of LPS-induced nitric oxide production after 24 hrs by Griess assay. The following applies: BV-2, 24 h. Format: functional, cell-based. Put shortly: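 BV2 microglia seeded at 4 × 10^4 cells/well, exposed with or without graded compound concentrations, stimulated with LPS 100 ng/mL for 24 h. Nitrite in medium measured by mixing supernatant 1:1 with Griess reagent (0.1% N-1-naphthylethylenediamine, 1% sulfanilamide, 5% phosphoric acid), absorbance read at 570 nm after 10 min against sodium nitrite standard curve. NG-monomethyl-L-arginine positive control.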
For orientation: The Griess reaction detects nitrite, a stable product of nitric oxide.

The nature of data set [2]: Cytotoxicity against rat C6 cells assessed as cell viability at 20 uM by MTT assay relative to control. Type of data set: cell-based. The following applies: read-out: Activity. In a few lines: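 C6 glioma cells seeded 1 × 10^5 cells/well, treated 24 h later in serum-free DMEM with 20 μM compound for 24 h; viability by MTT assay, expressed as % of untreated control. Mean ± SD of three independent experiments.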
In general terms: Tetrazolium dyes change colour on reduction, which living cells bring about.

Data set [3] has as its system BT-549. The data set can be described thus: Cytotoxicity against human BT549 cells after 48 hrs by SRB assay. Format: functional, cell-based. The following applies: BT-549, 48 h. Put shortly: (§1)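 Human tumor lines from ATCC, maintained at Korea Research Institute of Chemical Technology; cytotoxicity determined by sulforhodamine B (SRB) method, reported as IC50.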
For data set [4], the system named is A549. The data set can be described thus: Cytotoxicity against human A549 cells after 48 hrs by SRB assay. Type of data set: functional, cell-based. Particulars: A549, 48 h. In a few lines:
as §1
(In general: The SRB assay estimates cell density from bound dye.)

Data set [5] relates to SK-MEL-2. The data set is described as follows: Cytotoxicity against human SK-MEL-2 cells after 48 hrs by SRB assay. Type of data set: functional, cell-based. The following applies: SK-MEL-2, 48 h. In a few lines: as §1
Data set [6] relates to SK-OV-3. The data set is described as follows: Cytotoxicity against human SKOV3 cells after 48 hrs by SRB assay. Format: functional, cell-based. Particulars: SK-OV-3, 48 h. Put shortly: as §1
Data set [7] deals with C6. The data set can be described thus: Induction of nerve growth factor secretion in rat C6 cells at 20 uM after 24 hrs by ELISA relative to control. Format: functional. Put shortly: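 C6 glioma cells (Korean Cell Line Bank) seeded 1 × 10^5 cells/well; after 24 h switched to serum-free DMEM with 20 μM compound for 24 h. NGF in conditioned medium quantified by ELISA, given as % of untreated control (100%). 6-Shogaol positive control; mean ± SD of three independent experiments.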

Broadly, the IC50 is the concentration needed to halve the response being measured. With `COc1cc(C[C@@H]2C(=O)OC[C@H]2[C@@H](O)c2cc(OC)c(O[C@@H]3O[C@H](CO)[C@@H](O)[C@H](O)[C@H]3O)c(OC)c2)ccc1O`, the IC50 in data set [1] is more than 50 µM; in data set [3], more than 10 µM; in data set [4] it was more than 10 µM; in data set [5], more than 10 µM; in data set [6], more than 10 µM. The viability at 20 µM in data set [2] turned out to be 102%. The same molecule had an Activity in data set [7] of 99.4%.
With `COc1cc(C[C@@H]2C(=O)OC[C@H]2[C@@H](O)c2ccc(O[C@@H]3O[C@H](CO)[C@@H](O)[C@H](O)[C@H]3O)c(OC)c2)ccc1O`, the 50% inhibitory concentration (IC50) in data set [1] is more than 50 µM; in data set [3] it was more than 10 µM; in data set [4], more than 10 µM; in data set [5], more than 10 µM; in data set [6], more than 10 µM. For the same molecule, the viability at 20 µM in data set [2] worked out at 98.2%. In data set [7], the Activity was 103.3%.
Regarding `COc1cc(C[C@H]2C(=O)OC[C@@H]2C(=O)c2ccc(O[C@@H]3O[C@H](CO)[C@@H](O)[C@H](O)[C@H]3O)c(OC)c2)ccc1O`, the IC50 in data set [1] is more than 50 µM; in data set [3], more than 10 µM; in data set [4], more than 10 µM; in data set [5], more than 10 µM; in data set [6], more than 10 µM. Further, in data set [2], the viability at 20 µM came to 101%. Besides, the Activity in data set [7] came out at 122.1%.
As for `COc1cc([C@H](O)[C@@H]2COC(=O)[C@H]2Cc2ccc(O[C@@H]3O[C@H](CO)[C@@H](O)[C@H](O)[C@H]3O)c(OC)c2)ccc1O`, the IC50 in data set [1] is more than 50 µM; in data set [3], more than 10 µM; in data set [4], more than 10 µM; in data set [5], more than 10 µM; in data set [6], more than 10 µM. Moreover, in data set [2], the viability at 20 µM amounted to 102%. Besides, the Activity in data set [7] worked out at 104.3%.
Regarding `COc1cc(C[C@@H]2C(=O)OC[C@H]2[C@@H](O[C@@H]2O[C@H](CO)[C@@H](O)[C@H](O)[C@H]2O)c2ccc(O)c(OC)c2)ccc1O`, the IC50 in data set [1] is more than 50 µM; in data set [3], more than 10 µM; in data set [4], more than 10 µM; in data set [5], more than 10 µM; in data set [6], more than 10 µM. Besides, the viability at 20 µM in data set [2] came out at 100%. The molecule also had an Activity in data set [7] of 150.7%.
In the case of `O=C(O)c1ccccc1` [BENZOIC ACID], the IC50 was more than 50 µM in data set [1]; more than 10 µM in data set [3]; more than 10 µM in data set [4]; more than 10 µM in data set [5]; more than 10 µM in data set [6]. Further, in data set [2], the viability at 20 µM turned out to be 96.4%. This molecule also gave an Activity in data set [7] of 114.5%.
`O=C(O)/C=C/c1ccc(O)cc1` [COUMARIC ACID]: the IC50 in data set [1] is more than 50 µM; in data set [3] it was 10 µM; in data set [4] it was more than 10 µM; in data set [5], more than 10 µM; in data set [6] it was more than 10 µM. Moreover, in data set [2], the viability at 20 µM was 198%. Besides, the Activity in data set [7] was determined as 129.2%.
`COc1cc(/C=C/C(=O)O)ccc1O` [FERULATE]: the IC50 in data set [1] was more than 50 µM; in data set [3] it was more than 10 µM; in data set [4] it was more than 10 µM; in data set [5] it was more than 10 µM; in data set [6], more than 10 µM. In addition, the viability at 20 µM in data set [2] stood at 95%. In data set [7], this molecule displayed an Activity of 110.7%.
In the case of `CCCCC/C=C/C(=O)CCc1ccc(O)c(OC)c1` [SHOGAOL], in data set [2], the viability at 20 µM was found to be 115%. In data set [7], this molecule had an Activity of 165.7%.
As for `COc1cc(C(=O)O)cc(OC)c1O` [SYRINGIC ACID], the IC50 is more than 50 µM in data set [1]; more than 10 µM in data set [3]; more than 10 µM in data set [4]; more than 10 µM in data set [5]; more than 10 µM in data set [6]. Also, the viability at 20 µM in data set [2] is 95.9%. The molecule also gave an Activity in data set [7] of 125.5%.
For the molecule `CNC(=N)NCCC[C@H](N)C(=O)O` [TILARGININE], the IC50 in data set [1] stood at 17.6 µM.
